Results on one compound are retold here after ChEMBL document CHEMBL3112425, “Design, synthesis, and structure-activity relationship studies of a potent PACE4 inhibitor” (J Med Chem, 2014).

Peptide text beside a SMILES is read from it. * marks the point of attachment. X1 = N=C(N)NC/C=C/CN*

Data set [1] has as its system DU-145. The data set can be described thus: Cellular uptake in human DU145 cells after 1 hr by propidium iodide staining-based FACS analysis. The data set is classed as ADME, cell-based. To be noted: du-145, 1 h. Summed up:
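FITC-βAla-labelled peptides at 10 μM were given to DU145 cells for 1 h in serum-free RPMI. Cells were collected, then washed twice with 0.05% trypsin (5 min, 37 °C) to strip membrane-bound peptide. Propidium iodide (10 μg/mL, 2 min) excluded damaged cells. FACS read 10 000 events/sample as geometric mean fluorescence, against untreated-cell autofluorescence.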
A general note: A flow cytometer gives signals particle by particle.

Data set [2] concerns the target T1, Proprotein convertase subtilisin/kexin type 6 (Homo sapiens, UniProt P29122).
T1 sequence (P29122 whole entry): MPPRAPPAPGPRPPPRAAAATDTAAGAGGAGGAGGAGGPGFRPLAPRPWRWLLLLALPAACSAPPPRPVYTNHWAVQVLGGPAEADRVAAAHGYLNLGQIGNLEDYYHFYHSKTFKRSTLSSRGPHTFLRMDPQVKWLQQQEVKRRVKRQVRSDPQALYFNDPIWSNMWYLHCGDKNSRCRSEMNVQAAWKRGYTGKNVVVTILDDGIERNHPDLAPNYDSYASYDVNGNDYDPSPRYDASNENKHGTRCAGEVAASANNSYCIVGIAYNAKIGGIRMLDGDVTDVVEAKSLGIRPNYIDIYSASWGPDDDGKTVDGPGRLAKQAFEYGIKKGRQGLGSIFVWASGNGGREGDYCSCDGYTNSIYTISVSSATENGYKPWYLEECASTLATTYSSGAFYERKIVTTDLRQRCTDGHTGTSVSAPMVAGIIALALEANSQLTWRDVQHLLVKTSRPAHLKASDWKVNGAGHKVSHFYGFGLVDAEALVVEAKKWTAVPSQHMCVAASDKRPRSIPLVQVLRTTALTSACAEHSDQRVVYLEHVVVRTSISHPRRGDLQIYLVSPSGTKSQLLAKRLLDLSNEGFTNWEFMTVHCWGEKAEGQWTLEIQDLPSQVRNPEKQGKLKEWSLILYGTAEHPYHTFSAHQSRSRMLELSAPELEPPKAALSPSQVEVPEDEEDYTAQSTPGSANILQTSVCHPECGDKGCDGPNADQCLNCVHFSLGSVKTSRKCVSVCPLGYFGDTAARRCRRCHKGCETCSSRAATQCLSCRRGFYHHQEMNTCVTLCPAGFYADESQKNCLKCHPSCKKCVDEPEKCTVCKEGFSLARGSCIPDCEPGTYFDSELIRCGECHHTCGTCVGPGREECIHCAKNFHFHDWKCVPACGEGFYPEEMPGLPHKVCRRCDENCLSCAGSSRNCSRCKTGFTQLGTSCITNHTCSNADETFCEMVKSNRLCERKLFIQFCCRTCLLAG
The data set can be described thus: Inhibition of human recombinant PACE4 expressed in drosophila schneider 2 cells using pyroGlu-Arg-Thr-Lys-Arg-AMC as substrate after 1 hr. In short, it runs like this: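 Human enzymes were expressed in Drosophila S2 cells and purified. Fluorogenic pyroGlu-RTKR-AMC was used at fixed concentration with varied inhibitor, 37 °C over 1 h. Buffers: furin, 100 mM Hepes pH 7.5, 1 mM CaCl2, 1 mM β-mercaptoethanol, 1.8 mg/mL BSA; PACE4 and PC7, 20 mM Bis-Tris pH 6.5, 1 mM CaCl2, 1.8 mg/mL BSA; PC2, same buffer at pH 5.7. Ki from IC50 (Cheng–Prusoff), or apparent Ki (Morrison) for tight binders. Triplicate, mean ± SD.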

For `CC(=O)N[C@@H](CC(C)C)C(=O)N[C@@H](CC(C)C)C(=O)N[C@@H](CC(C)C)C(=O)N[C@@H](CC(C)C)C(=O)N[C@@H](CCCNC(=N)N)C(=O)N[C@H](C(=O)N[C@@H](CCCCN)C(=O)NC/C=C/CNC(=N)N)C(C)C` (Ac-LLLLRVK-X1), the Drug uptake entry in data set [1] was “Active”. The inhibition constant Ki in data set [2] came to 5.3 nM.

For orientation: Ki means a dissociation constant, usually derived from enzyme kinetics or from competition with a known ligand.
